We go through one compound from ChEMBL document CHEMBL2150950, “Effect of 4-aryl-2-methyl-5-nitro-1,4-dihydropyridine-3-carboxylates on the guinea pig papillary muscle and isolated human vena saphena magna that is used for coronary artery bypass grafting” (2011).

The source made the active and inactive calls. The calls are words filed in the database; no cut-off is given here.

The nature of assay [1]: Ionotropic effect in guinea pig ventricle papillary muscles assessed as lengthening of 10% repolarized cardiac action potential duration time at 10^-5 M by microelectrode technique relative to untreated control (reference value: 52 to 54 APD10 ms) in presence of 2 x 10^-5 M KATP channel blocker glibenclamide. The assay is classed as functional, Cavia porcellus.
A short description of assay [2]: Vasodilatory activity in human vena saphena magna assessed as relaxation of phenylephrine-induced smooth muscle contraction at 10^-7 to 10^-4 M. The class given is functional. In a few lines:
(§1)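 Saphenous vein rings came from 37 CABG patients. They were bathed in Tyrode's solution (mM: NaCl 137, KCl 5.4, CaCl2 1.8, MgCl2 0.9, Tris HCl 10, glucose 5; pH 7.4), equilibrated 45–60 min and washed every 15 min. Rings were precontracted with 10^-4 M phenylephrine, then given cumulative test agent at 10^-7 to 10^-4 M. Isometric relaxation was recorded, as means ± SE.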

The nature of assay [3]: Ionotropic effect in guinea pig right ventricle papillary muscles assessed as contraction force at 10^-4 M by force transduction assay relative to untreated control (reference value: 100%) in presence of 1 x 10^-6 M IKr channel blocker Sotalol. The assay is classed as functional, Cavia porcellus, Heart right ventricle.
Assay [4] in a line: Ionotropic effect in guinea pig ventricle papillary muscles assessed as lengthening of 90% repolarized cardiac action potential duration time at 10^-7 M by microelectrode technique relative to untreated control (reference value: 209 to 222 APD50 ms) in presence of 3.1 x 10^-6 M inward rectifier current blocker BaCl2. The class given is functional, Cavia porcellus.
Assay [5] in a line: Ionotropic effect in guinea pig ventricle papillary muscles assessed as lengthening of 90% repolarized cardiac action potential duration time at 10^-7 M by microelectrode technique relative to untreated control (reference value: 209 to 222 APD50 ms) in presence of 2 x 10^-5 M KATP channel blocker glibenclamide. The assay is classed as functional, Cavia porcellus.
Assay [6] can be described thus: Ionotropic effect in guinea pig ventricle papillary muscles assessed as lengthening of 10% repolarized cardiac action potential duration time at 10^-7 M by microelectrode technique relative to untreated control (reference value: 52 to 54 APD10 ms) in presence of 3.1 x 10^-6 M inward rectifier current blocker BaCl2. The assay is classed as functional, Cavia porcellus.

A short description of assay [7]: Ionotropic effect in guinea pig ventricle papillary muscles assessed as lengthening of 50% repolarized cardiac action potential duration time at 10^-5 M by microelectrode technique relative to untreated control (reference value: 180 to 192 APD50 ms) in presence of 1 x 10^-6 M IKr channel blocker Sotalol. The assay is classed as functional, Cavia porcellus.
Assay [8] is described as follows: Ionotropic effect in guinea pig ventricle papillary muscles assessed as lengthening of 90% repolarized cardiac action potential duration time at 10^-7 M by microelectrode technique relative to untreated control (reference value: 132 to 176 APD50 ms). The class given is functional, Cavia porcellus, Papillary muscle.
Assay [9] can be described thus: Ionotropic effect in guinea pig ventricle papillary muscles assessed as lengthening of 90% repolarized cardiac action potential duration time at 10^-4 M by microelectrode technique relative to untreated control (reference value: 209 to 222 APD50 ms) in presence of 2 x 10^-5 M KATP channel blocker glibenclamide. The class given is functional, Cavia porcellus.
The nature of assay [10]: Vasodilatory activity in human vena saphena magna assessed as reduction in phenylephrine-induced smooth muscle contraction at 0.1 uM. The assay is classed as functional. Further details: scale not given: the % may be the effect or the level left. In a few lines:
as §1

For `CCCOCCOC(=O)C1=C(C)NC=C([N+](=O)[O-])C1c1ccccc1OC(F)F` (stereo not given), the Time is recorded as 61 ms in [1]; 237 ms in [4]; 234.5 ms in assay [5]; 64.3 ms in assay [6]; 199 ms in assay [7]; 221.6 ms in assay [8]. Besides, the Time in [9] worked out at 276 ms. Also, the outcome in assay [2] was Active. For the same compound, the figures for the Activity in assay [3] and in assay [10] were 154.8% and 26%, respectively.
